Results from different studies.
Each line is one published result; the experiments were not run side by side.
Cell line: MDA-MB-231
Effect on: cell growth or viability

SMILES	test	setting	quantity	value
O=C(/C=C/c1cccc(F)c1)Nc1cc(-c2ccnc(N3CCC(O)CC3)c2)ccn1	MTT	5 µM	inhibition	75.8%
Cn1cc(-n2cnc3c(NCc4nc5cc(Cl)c(Cl)cc5[nH]4)nc(N4CCOCC4)nc32)cn1	–	5 days	EC50	32.4 nM
COc1ccc(COC[C@@](O)(CNCc2ccc(F)cc2)[C@@H]2CC[C@@H](C)C[C@H]2OCc2ccc(OC)cc2)cc1	MTT	30 µM, 72 h	inhibition	99.2%
O=C(C=Cc1ccccc1)Nc1cc(-c2ccnc(N3CCC(O)CC3)c2)ccn1	MTT	72 h	IC50	3 nM
CCOc1ccc2c(C)c(CC)c(=O)oc2c1C	MTT	1000 µg/mL	viability	2.44%
COc1cc2c3c(n(CCCn4ccnc4)c(=O)c2cc1OC)-c1nc2c(cc1C3=O)OCO2	MTS	72 h	IC50	1510 nM
COc1cc([C@@H]2c3cc4c(cc3[C@@H](O[C@@H]3O[C@@H]5CO[C@@H](C)O[C@H]5[C@H](O)[C@H]3O)[C@H]3COC(=O)[C@H]23)OCO4)cc(OC)c1O	MTT	48 h	IC50	43200 nM
CCc1c(C)c2ccc(OCc3nnc(S)n3N)c(C)c2oc1=O	MTT	31.25 µg/mL	viability	94.3%
C[C@@H]1CC[C@@H]([C@](C)(O)CNCc2ccccc2F)[C@H](OCc2ccccc2)C1	MTT	30 µM, 72 h	inhibition	44.1%
CCc1c(C)c2ccc(OCC=Cc3ccccc3)c(C)c2oc1=O	MTT	125 µg/mL	viability	87.1%
O=C(O)c1cccnc1Nc1cccc(C(F)(F)F)c1	SRB	48 h	GI50	> 30000 nM
CCNC(=S)NNC(=O)COc1ccc2c(C)c(CC)c(=O)oc2c1C	MTT	62.5 µg/mL	viability	84.5%
C[C@@H]1CC[C@@H]([C@@](O)(CNCc2cccc3ccccc23)COCc2ccccc2)[C@H](OCc2ccccc2)C1	MTT	30 µM, 72 h	inhibition	91.2%
O=C(C=Cc1ccccc1)Nc1cc(-c2ccnc(N3CCOCC3)c2)ccn1	MTT	5 µM	inhibition	78.3%
COc1ccccc1CNC[C@@](C)(O)[C@@H]1CC[C@@H](C)C[C@H]1OCc1ccccc1	MTT	30 µM, 72 h	inhibition	87.6%
O=C(C=Cc1ccccc1)Nc1cccc(-c2ccnc(N3CCC(O)CC3)c2)c1	MTT	5 µM	inhibition	61.6%
C[C@@H]1CC[C@@H]([C@@](O)(CNCc2ccccc2)COCc2ccccc2)[C@H](OCc2ccccc2)C1	MTT	30 µM, 72 h	inhibition	97%
Cc1c(Cc2ccccc2)c(=O)oc2c(C)c(OCC(=O)NN=Cc3ccc([N+](=O)[O-])cc3)ccc12	MTT	500 µg/mL	viability	14.4%
C[C@@H]1CC[C@@H]([C@@](O)(CNCc2ccccc2)COCc2ccc(F)cc2)[C@H](OCc2ccc(F)cc2)C1	MTT	30 µM, 72 h	inhibition	98.8%
CC(=NNC(=O)COc1ccc2c(C)c(Cc3ccccc3)c(=O)oc2c1C)c1ccc(Br)cc1	MTT	31.25 µg/mL	viability	48.2%
